Screening results: PubChem, several laboratories
Rows were chosen to be rich in hits. Some 1.1% of all compounds tested hit in one or more screens of this group.
core dimer inh: blocks dimerization of HCV core protein | TR-FRET GST/Flag-core106 dimerization, 1536-well | inhibition, % at 5 µM | 300,000 compounds, 0.33% hits | AID 1899;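 active = inhibition above the mean of all tested compounds plus 3 SD, set per screening campaign, cut at about 45% in these data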
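Assay system: tagged HCV core106 pair (GST and Flag); medium: KF-containing HEPES buffer, pH 7.45, DTT, CHAPS, BSA; also added: Eu donor and XL665 acceptor anti-tag antibodies; dosing: 5 µM single dose; timing: compound-protein-antibody incubation 4 h at 22.5 °C; signal: TR-FRET 671 and 617 nm emission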
Vif inh: HIV Vif inhibition; HEK293T cells, Vif self-association by quenched fluorescence, imaging, 24 h; inhibition, % at 7.49 µM; 340,000 compounds, 0.35% hits; in the data active = inhibition above about 50%, passing the limit was not always enough; inconclusive = no clear call, values can overlap the other calls; inactive = below about 31%
MT1-MMP act inh: inhibitors of human MT1-MMP activation; HT1080 RFP-PRO-GFP cells, GFP/RFP ratio fluorescence, overnight; percent of plate control window, DMSO zero; GFP/RFP ratio change, % at 20 µM; 360,000 compounds, 0.061% hits;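 active = GFP/RFP ratio change of at least 30% with cell ATP level not reduced by more than half and red fluorescence within 50% of control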
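Assay system: RFP-PRO-GFP reporter HT1080 cells; read-out basis: GFP/RFP fluorescence ratio; benchmarks: DMSO wells and RFP-L50D-GFP cells; doses: 20 µM single dose, 1% DMSO; schedule: overnight cell settling, then overnight compound exposure, 37 °C, 5% CO2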
DAGLB inh: diacylglycerol lipase beta (human) inhibition; AID 504411; HEK293T DAGLB membrane lysate, EnzChek fluorogenic substrate; Q8NCG7; inhibition, % at 5.17 µM; 340,000 compounds, 0.059% hits; in the data active = inhibition above about 34%;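 note: 0% = enzyme with vehicle and 100% = wells lacking enzyme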
Target sequence (Q8NCG7 whole entry, looked up): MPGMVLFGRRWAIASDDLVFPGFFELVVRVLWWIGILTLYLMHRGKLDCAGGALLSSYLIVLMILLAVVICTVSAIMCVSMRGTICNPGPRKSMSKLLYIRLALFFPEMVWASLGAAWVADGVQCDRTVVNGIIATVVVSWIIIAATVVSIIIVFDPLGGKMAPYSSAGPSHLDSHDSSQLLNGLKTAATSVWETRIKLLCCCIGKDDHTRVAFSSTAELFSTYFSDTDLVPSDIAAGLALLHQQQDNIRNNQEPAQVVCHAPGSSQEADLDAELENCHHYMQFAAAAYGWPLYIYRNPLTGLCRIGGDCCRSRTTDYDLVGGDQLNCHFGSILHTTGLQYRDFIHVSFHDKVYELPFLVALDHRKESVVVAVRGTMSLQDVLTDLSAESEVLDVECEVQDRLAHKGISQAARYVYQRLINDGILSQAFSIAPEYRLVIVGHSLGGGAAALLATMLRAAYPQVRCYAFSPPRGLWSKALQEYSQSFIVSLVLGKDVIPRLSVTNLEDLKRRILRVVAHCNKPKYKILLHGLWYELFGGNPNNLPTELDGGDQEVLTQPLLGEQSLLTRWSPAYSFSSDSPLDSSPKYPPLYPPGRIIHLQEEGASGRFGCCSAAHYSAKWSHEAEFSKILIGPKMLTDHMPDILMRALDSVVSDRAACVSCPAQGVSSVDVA
NR2E3 ag-1: NR2E3 (human) agonism. inhibition of corepressor binding, % at 4.78 µM. AID 2300. 320,000 compounds, 0.12% hits. GST-NR2E3/biotin-RetCOR TR-FRET, 1536-well;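 active = percent inhibition above the cutoff of mean plus 3 SD of all tested compounds, set per screening campaign, cut at about 20% in these data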;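 note: 0% = DMSO wells and 100% = biotin wells as full block of FRET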
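Material – GST-tagged NR2E3 plus biotinylated RetCOR corepressor · Quantity – NR2E3 fusion 1.35 nM · Times – 5 h incubation at 4 °C · Medium – pH 7.5 Tris-based buffer · Technique – TR-FRET, Eu(K)-anti-GST donor, streptavidin-D2 acceptor, ex 340, em 617/671 nm · Benchmarks – high control biotin, low control 0.6% DMSO · Format – 1536-well plates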
NR2E3 ag-2: agonists of human NR2E3 nuclear receptor | Q9Y5X4 | 360,000 compounds, 0.35% hits | CHO-S Gal4-NCOR/VP16-NR2E3 two-hybrid, luciferase | inhibition of corepressor binding, % at 3.98 µM;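 active = inhibition above the mean of all tested compounds plus 3 SD, cut at about 70% in these data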;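 note: 0% = DMSO with NR2E3 transfected cells and 100% = cells lacking NR2E3 construct; higher means lower luciferase signal from less NR2E3 corepressor binding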
* hit, by the source's call; ? = inconclusive; . = no result shown; + = active, no number.

SMILES	core dimer inh	Vif inh	MT1-MMP act inh	DAGLB inh	NR2E3 ag-1	NR2E3 ag-2
O=C1/C(=C/c2ccc([N+](=O)[O-])cc2)CCc2ccccc21	4.3	.	.	.	-3.7	.
Cc1ccc(N=Cc2c(O)n(-c3ccc4c(c3)OCO4)c(=O)c3ccccc23)cc1	62.3*	-3.9	-2.5	0.6	-0.3	-0.5
CCOc1ccc(N=C2NC(=O)S/C2=C\c2ccc(Cl)cc2)cc1	27.6	0.1	6.6	-2.9	1.2	5.7
O=C(NCc1ccccc1C(F)(F)F)c1cccc2c1C(=O)c1ccc(N3CCCCC3)cc1S2(=O)=O	.	+	-94.9	-0.2	.	16.4
O=C(COC(=O)COc1ccc(Cl)cc1Br)NC1CCCCCC1	.	59.3*	-4.1	-7.1	0.5	-1.7
COc1ccccc1/C=N/NC(=Nc1ccc(C)cc1)c1nc2ccccc2s1	13.1	.	.	.	1.3	.
COc1ccc(Cl)c(Cn2c(NCc3ccco3)nc3c2c(=O)n(C)c(=O)n3C)c1	27.4	-1.8	-1.4	0.7	1.4	72.1*
Cc1c(N2C(=O)c3ccc(Br)cc3C2=O)c(=O)n(-c2ccccc2)n1C	-3.4	12.3	-2.0	-0.7	4.1	-7.0
COc1ccc(OCC(=O)Nc2cc3c(cc2C(=O)O)OCCCO3)cc1	-17.6	51.6*	1.4	1.5	0.4	-6.2
O=C(c1cc(-c2ccccc2O)on1)N1CCCCCC1	5.2	74.5*	-2.5	-2.1	-3.4	-132.9
O=S(=O)(c1cc(F)ccc1F)N1CCN(c2ccccn2)CC1	6.1	-1.8	-0.7	1.3	-3.1	-12.5
O=C(N/N=C/c1ccc([N+](=O)[O-])s1)c1ccccc1Br	0.0	89.4*	-7.9	4.4	5.0	6.3
Cc1cc(C)cc(C(=O)OCC(=O)Nc2ncccn2)c1	.	56.3*	2.3	0.4	3.9	-9.2
CC1=C(C#N)C(=O)N(C2CCS(=O)(=O)C2)C(=O)/C1=C\c1ccco1 (stereo unspecified)	77.7*	.	.	.	27.4*	.
O=C(/C=C\c1ccc2c(c1)OCO2)Nc1c2c(nn1-c1ccc(Cl)cc1)CSC2	46.7*	23.3	-10.0	0.1	2.9	13.8
O=C(/C=C/c1ccco1)Nc1ccc(Oc2ccc(Cl)cc2)cc1	10.2	62.8*	-19.3	-6.2	-3.1	-25.7
O=C(Nc1nnc(C2CC2)s1)C1Cc2ccccc2CN1C(=O)c1ccco1 (stereo unspecified)	54.3*	2.5	-6.8	-0.4	6.3	15.9
Cc1ccc(C(=O)NC(=C(Cl)Cl)S(=O)(=O)c2ccc(C)cc2)cc1	4.4	-2.5	0.2	0.5	-2.2	23.7
CC(=NNC(=O)c1cc(C)oc1C)c1ccc(Br)s1	.	52.2*	7.0	1.3	.	-18.9
CC(=O)OC1COC(N2CCc3cc(Br)c([N+](=O)[O-])cc32)C(OC(C)=O)C1OC(C)=O (stereo unspecified)	8.0	5.8	2.2	4.7	0.4	-30.5
CC1(C(=O)NCc2cccc3ccccc23)CCN1Cc1cccc2c1OCO2 (stereo unspecified)	.	0.2	-4.9	.	.	-13.4
O=c1c2ccccc2oc2ccccc12	.	-13.0	2.2	.	.	-20.5
CCOC(=O)c1sc2nc3c(SCCC(=O)O)cc(C(=O)c4cc(OC)ccc4O)cn3c(=O)c2c1C	.	-12.2	-14.4	-3.5	.	-68.3
Cc1cccc(N2CCN(S(=O)(=O)c3ccc4c(c3)C(C)(C)C(=O)N4C)CC2)c1C	46.6*	-3.8	-2.2	-3.3	-0.1	12.0
O=S(=O)(NCc1ccccc1)c1ccc(-c2cnc(C3CC3)o2)cc1	-1.0	-9.6	-3.7	-1.2	-1.9	17.5
SMILES	core dimer inh	Vif inh	MT1-MMP act inh	DAGLB inh	NR2E3 ag-1	NR2E3 ag-2
CCN1C(=O)/C(=C/C=C2/Sc3ccccc3N2CCO)SC1=S	-1.0	-5.5	28.5	1.5	-0.8	-24.7
CC1(Oc2ccc(F)cc2)CCN(Cc2ccccc2OC(F)F)C1 (stereo unspecified)	.	13.2	1.1	.	.	-44.5
Cc1sc2ncn(CCC(=O)O)c(=O)c2c1C	-7.5	1.5	-1.4	1.5	1.7	-0.3
CCn1c(CC(=O)Nc2ccccc2)nnc1SCC(=O)Nc1nnc(C)s1	-1.2	67.5*	0.2	0.9	1.2	-18.8
COCCN(C(=O)Cc1cccs1)C(C(=O)NCc1ccc(OC)cc1)c1ccc(C)cc1 (stereo unspecified)	8.9	111.6*	-5.1	0.5	2.2	-19.7
O=C(Nc1nnc(C2CC2)s1)C1Cc2ccccc2CN1S(=O)(=O)c1cccs1 (stereo unspecified)	66.8*	21.5	-3.0	4.6	2.4	-9.6
CCOC(=O)CC1(CCc2ccccc2)Oc2ccccc2O1	.	.	3.1	.	.	.
CCN1C/C(=C\c2cccc([N+](=O)[O-])c2)C(=O)/C(=C/c2cccc([N+](=O)[O-])c2)C1	.	70.1*	-17.3	2.6	.	-10.7
O=C(NC1CC1)C1=C[C@@H](c2c[nH]c3ccccc23)C[C@@H](OCc2ccc(CO)cc2)O1	-8.4	-0.7	-2.3	-2.5	2.0	-4.2
CCCCNC(=O)c1ccc2nc(-c3ccco3)c(-c3ccco3)nc2c1	49.7*	-8.8	1.5	5.8	5.0	-16.2
Cc1ccc(S(=O)(=O)N2Cc3ccccc3CC2C(=O)Nc2ccc3c(c2)OCO3)cc1 (stereo unspecified)	53.7*	.	-1.9	-3.4	-1.5	-99.9
Cc1cccc(-n2c(-c3ccncc3)n[nH]c2=S)c1C	49.1*	-1.4	0.8	3.1	-1.4	11.4
O=C(CSc1nnc(-c2ccncc2)n1Cc1ccco1)c1ccc(Cl)cc1	13.6	16.1	-0.8	0.8	1.2	-4.4
COC(=O)c1cc(Cl)c(NC(=O)c2cc3ccccc3o2)cc1OC	-46.9	63.1*	2.4	-3.3	-9.8	-40.8
O=C(N/N=C/c1ccc([N+](=O)[O-])o1)c1cn(-c2ccccc2)nc1-c1ccccc1	17.9	-2.2	1.2	1.8	-2.1	-6.4
CC(C)c1ccccc1NC(=O)CSc1n[nH]c(=O)n1C1CC1	.	7.4	4.6	1.4	2.5	12.6
O=C(C[n+]1ccc(C(=O)c2ccccc2)cc1)Nc1cccc([N+](=O)[O-])c1	.	.	6.7	.	.	-10.4
O=C(/C=C/c1ccco1)NC(=S)Nc1cccc(-c2nc3ccccc3s2)c1	51.9*	-5.1	-14.0	3.9	-1.7	-97.3
